# Measured values: ChEMBL document CHEMBL4732088, “Identification and optimization of piperlongumine analogues as potential antioxidant and anti-inflammatory agents via activation of Nrf2” (Eur J Med Chem, 2021)
# The source made the active and inactive calls. No cut-off for these calls is given here.
# Experiments:
# [1] = molecular target: T1, Nuclear factor erythroid 2-related factor 2 (Rattus norvegicus) (UniProt O54968); experiment: Activation of Nrf2 in rat PC12 cells assessed as increase in NQO1 protein level at 20 uM after 24 hrs by Western blot analysis; type: cell-based; conditions: PC-12, filed as activator
# T1 sequence (whole entry): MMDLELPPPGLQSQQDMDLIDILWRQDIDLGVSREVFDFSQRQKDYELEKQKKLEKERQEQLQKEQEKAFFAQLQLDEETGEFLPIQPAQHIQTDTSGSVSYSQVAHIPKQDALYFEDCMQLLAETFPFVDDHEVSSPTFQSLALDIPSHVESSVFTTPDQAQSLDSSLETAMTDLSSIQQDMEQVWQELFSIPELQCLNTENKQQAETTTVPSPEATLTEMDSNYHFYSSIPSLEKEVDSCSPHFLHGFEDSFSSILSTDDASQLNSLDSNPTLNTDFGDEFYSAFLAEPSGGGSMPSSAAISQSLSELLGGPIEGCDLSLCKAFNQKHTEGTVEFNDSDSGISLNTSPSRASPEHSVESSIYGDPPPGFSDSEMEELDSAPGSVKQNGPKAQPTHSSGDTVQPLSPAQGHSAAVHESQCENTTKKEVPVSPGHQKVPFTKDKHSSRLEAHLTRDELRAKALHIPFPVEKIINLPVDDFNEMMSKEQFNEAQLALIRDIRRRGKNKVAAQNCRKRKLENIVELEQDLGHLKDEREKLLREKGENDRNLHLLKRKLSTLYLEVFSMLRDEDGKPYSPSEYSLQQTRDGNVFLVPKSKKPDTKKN
# PC-12 [2] = experiment: Protection against H2O2-induced apoptosis in rat PC12 cells assessed as early apoptotic cells at 5 uM incubated for 24 hrs by annexin V FITC/propidium iodide staining based flow cytometry (reference value: 3.9 %); type: functional
# PC-12 [3] = experiment: Protection against 6-OHDA-induced mitochondrial dysfunction in rat PC12 cells assessed as change in mitochondrial membrane potential at 10 uM pretreated with compound followed by 6-OHDA addition by JC-1 staining based flow cytometry (reference value: 73.2 %); type: functional
# How it was run: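 Mitochondrial membrane potential in PC12 cells pretreated with compound (5, 10, 20 μM), then exposed to H₂O₂ (200 μM) or 6-OHDA (150 μM). JC-1 staining, red-to-green fluorescence shift read by flow cytometry. Mean ± SD, n = 3.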
# PC-12 [4] = experiment: Neuroprotective activity against 6-OHDA-induced cell death in rat PC12 cells assessed as cell viability at 20 uM preincubated for 30 mins in presence of brusatol […] and measured after 24 hrs by MTT assay; type: functional, cell-based; conditions: time 24.5 hrs
# [5] = molecular target: T2, Nuclear factor erythroid 2-related factor 2 (Mus musculus) (UniProt Q60795); experiment: Activation of Nrf2 in mouse BV2 cells assessed as inhibition of LPS-induced IL-6 production at 5 to 20 uM by ELISA; type: cell-based; conditions: BV-2, filed as activator, dose 5-20 µM
# T2 sequence (whole entry): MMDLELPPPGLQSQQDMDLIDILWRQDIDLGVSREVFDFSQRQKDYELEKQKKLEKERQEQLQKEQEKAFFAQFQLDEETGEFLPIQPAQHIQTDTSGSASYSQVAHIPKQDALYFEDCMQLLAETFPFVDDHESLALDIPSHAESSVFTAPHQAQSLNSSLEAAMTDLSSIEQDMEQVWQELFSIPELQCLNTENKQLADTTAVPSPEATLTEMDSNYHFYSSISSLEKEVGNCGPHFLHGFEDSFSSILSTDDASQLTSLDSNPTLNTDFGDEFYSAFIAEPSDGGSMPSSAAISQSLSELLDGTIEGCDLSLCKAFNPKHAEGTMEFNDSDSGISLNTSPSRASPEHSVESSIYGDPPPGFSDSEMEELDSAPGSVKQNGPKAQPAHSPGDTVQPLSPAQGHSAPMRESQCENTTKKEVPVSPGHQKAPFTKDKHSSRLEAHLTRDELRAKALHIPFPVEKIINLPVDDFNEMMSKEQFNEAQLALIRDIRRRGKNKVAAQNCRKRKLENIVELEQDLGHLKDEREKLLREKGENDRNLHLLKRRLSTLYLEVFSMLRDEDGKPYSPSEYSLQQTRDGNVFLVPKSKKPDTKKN
# How it was run: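 BV2 microglia pretreated with compound, then LPS-stimulated; IL-6 quantified by ELISA kit; mean ± SD, n = 3.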
# [6] = molecular target: T1, Nuclear factor erythroid 2-related factor 2 (Rattus norvegicus); experiment: Activation of Nrf2 in rat PC12 cells assessed as increase in GCLC protein level at 20 uM after 24 hrs by Western blot analysis; type: cell-based; conditions: PC-12, filed as activator
# [7] = molecular target: T2, Nuclear factor erythroid 2-related factor 2 (Mus musculus); experiment: Activation of Nrf2 in mouse BV2 cells assessed as upregulation of NQO-1 protein expression after 24 hrs by Western blot analysis; type: cell-based; conditions: BV-2, filed as activator, dose 5-20 µM
# How it was run: (§1)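 BV2 microglia exposed to compound for 24 h over a concentration series; Nrf2, NQO1, HO-1, TrxR1, GCLM and GCLC protein levels read by Western blot.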
# [8] = molecular target: T1, Nuclear factor erythroid 2-related factor 2 (Rattus norvegicus); experiment: Activation of Nrf2 in rat PC12 cells assessed as increase in GCLM protein level at 20 uM after 12 hrs by Western blot analysis; type: cell-based; conditions: PC-12, filed as activator
# PC-12 [9] = experiment: Protection against 6-OHDA-induced apoptosis in rat PC12 cells assessed as early apoptotic cells at 10 uM incubated for 24 hrs by annexin V FITC/propidium iodide staining based flow cytometry (reference value: 19.2 %); type: functional
# PC-12 [10] = experiment: Protection against 6-OHDA-induced apoptosis in rat PC12 cells assessed as viable cells at 20 uM incubated for 24 hrs by annexin V FITC/propidium iodide staining based flow cytometry (reference value: 72.0 %); type: functional; conditions: read-out: Activity
# [11] = molecular target: T2, Nuclear factor erythroid 2-related factor 2 (Mus musculus); experiment: Activation of Nrf2 in mouse BV2 cells assessed as upregulation of HO-1 protein expression after 24 hrs by Western blot analysis; type: cell-based; conditions: BV-2, filed as activator, dose 5-20 µM; how it was run: as §1
# PC-12 [12] = experiment: Protection against 6-OHDA-induced apoptosis in rat PC12 cells assessed as necrotic cells at 10 uM incubated for 24 hrs by annexin V FITC/propidium iodide staining based flow cytometry (reference value: 1.1 %); type: functional
# BV-2 = experiment: Antiinflammatory activity in mouse BV2 cells transfected with control siRNA assessed as reduction in LPS-induced NO production at 20 uM pretreated with compound followed by LPS stimulation for 18 hrs
# [13] = molecular target: T1, Nuclear factor erythroid 2-related factor 2 (Rattus norvegicus); experiment: Activation of Nrf2 in rat PC12 cells assessed as increase in NQO1 protein level after 24 hrs by Western blot analysis; type: cell-based; conditions: PC-12, filed as activator, dose 5-20 µM
# How it was run: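 PC12 cells treated with compound for 24 h at rising concentrations; NQO1, HO-1, TrxR1, GCLM, GCLC protein detected by Western blot.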
# [14] = molecular target: T1, Nuclear factor erythroid 2-related factor 2 (Rattus norvegicus); experiment: Activation of Nrf2 in rat PC12 cells assessed as increase in HO-1 protein level at 20 uM after 12 hrs by Western blot analysis; type: cell-based; conditions: PC-12, filed as activator
# [15] = molecular target: T1, Nuclear factor erythroid 2-related factor 2 (Rattus norvegicus); experiment: Activation of Nrf2 in rat PC12 cells assessed as increase in TrxR1 protein level at 20 uM after 24 hrs by Western blot analysis; type: cell-based; conditions: PC-12, filed as activator
# PC-12 [16] = experiment: Neuroprotective activity against H2O2-induced cell death in rat PC12 cells at 20 uM preincubated for 30 mins in presence of brusatol followed by H2O2 stimulation and measured after 24 hrs by MTT assay; type: functional, cell-based; conditions: time 24.5 hrs
# How it was run: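 PC12 cells incubated 30 min with compound (20 μM) plus brusatol (10 nM) or ZnPP (10 nM), then insult for 24 h (H₂O₂ stated as 150 μM); viability by MTT.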
smiles,measurement,setting,value
CCN(C)C(=O)N1CCN(C(=O)/C=C/c2ccc(F)cc2)C1=O,Activity,[1],Active
same,Activity,PC-12 [2],5.1%
same,Activity,PC-12 [3],83.6%
same,Activity,PC-12 [4],inactive
same,Activity,[5],Active
same,Activity,[6],Active
same,Activity,[7],Dose-dependent effect
same,Activity,[8],Active
same,Activity,PC-12 [9],7.4%
same,viability at 20 µM,PC-12 [10],89%
same,Activity,[11],Dose-dependent effect
same,Activity,PC-12 [12],1%
same,Activity,BV-2,Active
same,Activity,[13],Dose-dependent effect
same,Activity,[14],Active
same,Activity,[15],Active
same,Activity,PC-12 [16],inactive
